Assay [1] has as its system Staphylococcus aureus. The assay can be described thus: Antimicrobial activity against Staphylococcus aureus SH1000 by broth microdilution method. Format: functional, organism-based. The method in brief: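 MIC by broth microdilution in Mueller-Hinton broth following CLSI guidelines.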
In general terms: Broth dilution looks for growth in wells or tubes with falling amounts of substance.

Assay [2] deals with Escherichia coli. The assay can be described thus: Antimicrobial activity against Escherichia coli AB734 by broth microdilution method. Format: functional, organism-based. The method in brief: (§1)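 Broth microdilution MIC per CLSI guidelines in Mueller-Hinton broth. E. coli 1411 and AB734 were also tested with added polymyxin B nonapeptide to permeabilise the outer membrane.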

The subject of assay [3] is Escherichia coli. The assay can be described thus: Antimicrobial activity against Escherichia coli 1411 by broth microdilution method. Format: functional, organism-based. Summed up: as §1
In assay [4] the test system is Escherichia coli. The assay can be described thus: Inhibition of Escherichia coli MurF using D-Ala-D-Ala/UMtri-mDAP as substrate assessed as residual activity at 100 uM after 15 mins by Malachite green method. Summed up: (§2)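 Purified E. coli MurF in 50 mM Hepes pH 8.0, 50 mM MgCl2, 0.005% Triton X-114, with D-Ala-D-Ala, UMtri-mDAP and ATP. Compound was added in DMSO (final 5% v/v). Mixtures were incubated 15 min at 37 °C, quenched with Biomol reagent, and absorbance was read at 650 nm after 5 min. Runs were in duplicate. Residual activity was taken versus DMSO-only controls. IC50 came from residual activity at seven concentrations.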

For assay [5], the system named is Streptococcus pneumoniae. The assay can be described thus: Inhibition of Streptococcus pneumoniae MurF using D-Ala-D-Ala/UMtri-L-Lys as substrate assessed as residual activity at 100 uM after 15 mins by Malachite green method. Summed up:
(§3)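 Purified S. pneumoniae MurF in 50 mM Hepes pH 8.0, 50 mM MgCl2, 0.005% Triton X-114, with D-Ala-D-Ala, UMtri-L-Lys and ATP. Compound was added in DMSO (5% v/v final). Reactions ran 15 min at 37 °C, were stopped with Biomol malachite green reagent, and A650 was measured after 5 min. Runs were in duplicate. Residual activity was versus DMSO controls. IC50 was from seven concentrations.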

The subject of assay [6] is Staphylococcus aureus. The assay can be described thus: Inhibition of Staphylococcus aureus MurF using D-Ala-D-Ala/UMtri-L-Lys as substrate assessed as residual activity at 100 uM after 15 mins by Malachite green method. The method in brief: (§4)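 S. aureus MurF, purified, assayed in 50 mM Hepes pH 8.0 with 20 mM MgCl2 and 0.005% Triton X-114, with D-Ala-D-Ala, UMtri-L-Lys and ATP. Compound was in DMSO (5% v/v final). After 15 min at 37 °C, Biomol reagent was added and A650 was read 5 min later. Duplicates were run. Residual activity was relative to 5% DMSO controls. IC50 was read as 50% residual activity across seven concentrations.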

Assay [7] in a line: Inhibition of Streptococcus pneumoniae MurF using D-Ala-D-Ala/UMtri-L-Lys as substrate after 15 mins by Malachite green method. Summed up: as §3
A short description of assay [8]: Inhibition of Staphylococcus aureus MurF using D-Ala-D-Ala/UMtri-L-Lys as substrate after 15 mins by Malachite green method. The method in brief:
as §4

The subject of assay [9] is Streptococcus pneumoniae. Put plainly: Antimicrobial activity against Streptococcus pneumoniae R6 by broth microdilution method. Format: functional. The method in brief: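 MIC by CLSI broth microdilution in Mueller-Hinton broth supplemented with 5% (v/v) lysed horse blood.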
Assay [10] in a line: Inhibition of Escherichia coli MurF using D-Ala-D-Ala/UMtri-mDAP as substrate after 15 mins by Malachite green method. Summed up:
as §2

For orientation: IC50 means the midpoint of a concentration-inhibition curve. Usually MIC stands for the lowest concentration found to suppress growth. The low end stands for inhibition by little substance, the high end for a need for much substance.

≈ marks a conversion by molar mass, not a printed value. Calls of active or inactive are those of the source. The rule behind the calls is not given here.

In the case of `CC1CCN(S(=O)(=O)c2cc(C(=O)Nc3sc4c(c3C#N)CCCC4)c(Cl)cc2Cl)CC1`, the outcome in the assay with Staphylococcus aureus [1], in the assay with Escherichia coli [2] and with Escherichia coli [3] was inactive. For the same compound, the Activity in the assay with Escherichia coli [4] was determined as 87%; in the assay with Streptococcus pneumoniae [5], 90%; in the assay on Staphylococcus aureus [6], 80%.
With `N#Cc1c(NC(=O)c2cc(S(=O)(=O)N3CCOCC3)c(Cl)cc2Cl)sc2c1CCN(Cc1ccccc1)C2`, the IC50 in assay [7] was determined as 0.64 µM; in [8], 80 µM; in assay [10] it was 109 µM. Further, the outcome with Staphylococcus aureus [1], in the assay with Escherichia coli [2] and in the assay with Escherichia coli [3] was inactive. Further, the MIC in the assay on Streptococcus pneumoniae [9] is greater than 128 µg/mL.
Consider `N#Cc1c(NC(=O)c2cc(S(=O)(=O)N3CCNC(=O)C3)c(Cl)cc2Cl)sc2c1CCCC2`, for which the result in the assay with Staphylococcus aureus [1], with Escherichia coli [2] and in the assay with Escherichia coli [3] was inactive. Further, the values for the Activity in the assay on Escherichia coli [4], in the assay on Streptococcus pneumoniae [5] and in the assay with Staphylococcus aureus [6] were 91%, 89% and 95%, respectively.
`N#Cc1ccc(N2CCc3c(sc(NC(=O)c4cc(S(=O)(=O)N5CCOCC5)c(Cl)cc4Cl)c3C#N)C2)cc1`: the result with Staphylococcus aureus [1], in the assay with Escherichia coli [2] and with Escherichia coli [3] was inactive. Moreover, the Activity in the assay with Escherichia coli [4] was found to be 95%; in the assay on Streptococcus pneumoniae [5] it was 63%; with Staphylococcus aureus [6], 85%. In the assay on Streptococcus pneumoniae [9], this compound gave an MIC greater than 128 µg/mL.
`N#Cc1c(NC(=O)c2cc(S(=O)(=O)N3CCOCC3)c(Cl)cc2Cl)sc2c1CCN(Cc1ccc(C(=O)O)cc1)C2`: the IC50 turned out to be 0.86 µM in assay [7], 110 µM in [8] and 118 µM in assay [10]. For the same compound, the outcome in the assay on Staphylococcus aureus [1], in the assay with Escherichia coli [2] and in the assay with Escherichia coli [3] was inactive. In the assay on Streptococcus pneumoniae [9], the MIC is greater than 128 µg/mL.
In the case of `COc1ccc(CN2CCc3c(sc(NC(=O)c4cc(S(=O)(=O)N5CCOCC5)c(Cl)cc4Cl)c3C#N)C2)cc1`, the figures for the IC50 in [7], in [8] and in assay [10] were 0.6 µM, 95 µM and 82 µM, respectively. Moreover, the result in the assay with Staphylococcus aureus [1], in the assay on Escherichia coli [2] and in the assay on Escherichia coli [3] was inactive. The MIC in the assay with Streptococcus pneumoniae [9] was greater than 128 µg/mL.
With `N#Cc1c(NC(=O)c2cc(S(=O)(=O)N3CCOCC3)c(Cl)cc2Cl)sc2c1CCN(Cc1ccc3c(c1)OCO3)C2`, the figures for the half-maximal inhibitory concentration (IC50) in [7], in assay [8] and in [10] were 0.99 µM, 109 µM and 73 µM, respectively. For the same compound, the outcome with Staphylococcus aureus [1], in the assay on Escherichia coli [2] and in the assay on Escherichia coli [3] was inactive. The compound further registered an MIC against Streptococcus pneumoniae [9] greater than 128 µg/mL.
On to `N#Cc1c(NC(=O)c2cc(S(=O)(=O)N3CCOCC3)c(Cl)cc2Cl)sc2c1CCN(Cc1ccc(F)cc1)C2`, for which the half-inhibitory concentration (IC50) turned out to be 0.98 µM in assay [7], 79 µM in assay [8] and 100 µM in assay [10]. For the same compound, the result in the assay with Staphylococcus aureus [1], in the assay on Escherichia coli [2] and with Escherichia coli [3] was inactive. Besides, the MIC against Streptococcus pneumoniae [9] was greater than 128 µg/mL.
Take `COc1ccc(CN2CCc3c(sc(NC(=O)c4cc(S(=O)(=O)N5CCOCC5)c(Cl)cc4Cl)c3C#N)C2)cc1OC`: the half-inhibitory concentration (IC50) in assay [7] came out at 10.4 µM; in assay [8] it was 66.5 µM; in assay [10] it was 37 µM. Besides, the outcome in the assay with Staphylococcus aureus [1], with Escherichia coli [2] and with Escherichia coli [3] was inactive. Further, the MIC with Streptococcus pneumoniae [9] was greater than 128 µg/mL.
`N#Cc1c(NC(=O)c2cc(S(=O)(=O)N3CCOCC3)c(Cl)cc2Cl)sc2c1CCN(c1ccc([N+](=O)[O-])cc1)C2`: the result with Staphylococcus aureus [1], in the assay on Escherichia coli [2] and in the assay on Escherichia coli [3] was inactive. Moreover, the values for the Activity with Escherichia coli [4], with Streptococcus pneumoniae [5] and in the assay on Staphylococcus aureus [6] were 74%, 80% and 83%, respectively. Further, the MIC with Streptococcus pneumoniae [9] was greater than 128 µg/mL.
Regarding `N#Cc1c(NC(=O)c2cc(S(=O)(=O)N3CCSC3)c(Cl)cc2Cl)sc2c1CCCC2`, the outcome in the assay on Staphylococcus aureus [1], with Escherichia coli [2] and in the assay with Escherichia coli [3] was inactive. In addition, the results for the Activity with Escherichia coli [4], in the assay on Streptococcus pneumoniae [5] and in the assay on Staphylococcus aureus [6] were 104%, 66% and 85%, respectively. The minimal inhibitory concentration (MIC) against Streptococcus pneumoniae [9] was greater than 128 µg/mL.
Regarding `N#Cc1c(NC(=O)c2cc(S(=O)(=O)N3CCOCC3)c(Cl)cc2Cl)sc2c1CCN(Cc1cccc(O)c1)C2`, the figures for the IC50 in assay [7], in [8] and in assay [10] were 0.42 µM, 91 µM and 81 µM, respectively. Also, the result with Staphylococcus aureus [1], in the assay on Escherichia coli [2] and in the assay on Escherichia coli [3] was inactive. In the assay on Streptococcus pneumoniae [9], this compound yielded an MIC of 16 µg/mL (≈ 26.3 µM).
Take `N#Cc1c(NC(=O)c2cc(S(=O)(=O)N3CCOCC3)c(Cl)cc2Cl)sc2c1CCN(Cc1ccc(O)c(C(=O)O)c1)C2`: the IC50 in assay [7] worked out at 1.41 µM; in assay [8], 132 µM; in [10] it was 106 µM. In addition, the outcome with Staphylococcus aureus [1], with Escherichia coli [2] and in the assay on Escherichia coli [3] was inactive. For the same compound, the MIC with Streptococcus pneumoniae [9] is greater than 128 µg/mL.
Consider `COc1ccc(CN2CCc3c(sc(NC(=O)c4cc(S(=O)(=O)N5CCOCC5)c(Cl)cc4Cl)c3C#N)C2)cc1O`, for which the IC50 in [7] was determined as 0.6 µM; in assay [8], 115 µM; in [10] it was 77 µM. For the same compound, the result in the assay with Staphylococcus aureus [1], with Escherichia coli [2] and with Escherichia coli [3] was inactive. In addition, the MIC in the assay on Streptococcus pneumoniae [9] was greater than 128 µg/mL.
On to `N#Cc1c(NC(=O)c2cc(S(=O)(=O)N3CCOCC3)c(Cl)cc2Cl)sc2c1CCN(Cc1cccc(C(=O)O)c1)C2`, for which the concentration for half-maximal inhibition (IC50) in [7] came to 2.55 µM; in assay [8], 118 µM; in [10], 67 µM. Moreover, the result in the assay on Staphylococcus aureus [1], in the assay on Escherichia coli [2] and in the assay on Escherichia coli [3] was inactive. In the assay with Streptococcus pneumoniae [9], this compound had a minimal inhibitory concentration (MIC) greater than 128 µg/mL.
On to `CC(=O)Oc1ccc(CN2CCc3c(sc(NC(=O)c4cc(S(=O)(=O)N5CCOCC5)c(Cl)cc4Cl)c3C#N)C2)cc1OC(C)=O`, for which the IC50 stood at 3.03 µM in assay [7], 89 µM in assay [8] and 88 µM in assay [10]. Further, the outcome with Staphylococcus aureus [1], with Escherichia coli [2] and with Escherichia coli [3] was inactive. The MIC against Streptococcus pneumoniae [9] is greater than 128 µg/mL.
Consider `N#Cc1ccc(CN2CCc3c(sc(NC(=O)c4cc(S(=O)(=O)N5CCOCC5)c(Cl)cc4Cl)c3C#N)C2)cc1`, for which the results for the IC50 in [7], in assay [8] and in assay [10] were 1.36 µM, 80 µM and 62 µM, respectively. Moreover, the result with Staphylococcus aureus [1], with Escherichia coli [2] and in the assay with Escherichia coli [3] was inactive. For the same compound, the minimal inhibitory concentration (MIC) with Streptococcus pneumoniae [9] was greater than 128 µg/mL.
In the case of `CCOC(=O)C1CCN(S(=O)(=O)c2cc(C(=O)Nc3sc4c(c3C#N)CCCC4)c(Cl)cc2Cl)CC1`, the result in the assay with Staphylococcus aureus [1], in the assay on Escherichia coli [2] and in the assay with Escherichia coli [3] was inactive. In addition, the Activity with Escherichia coli [4] amounted to 95%; in the assay on Streptococcus pneumoniae [5], 100%; in the assay on Staphylococcus aureus [6], 100%.
Take `COC(=O)c1ccc(CN2CCc3c(sc(NC(=O)c4cc(S(=O)(=O)N5CCOCC5)c(Cl)cc4Cl)c3C#N)C2)cc1`: the IC50 in assay [7] amounted to 0.72 µM; in [8], 88 µM; in assay [10], 59 µM. Further, the outcome with Staphylococcus aureus [1], in the assay on Escherichia coli [2] and with Escherichia coli [3] was inactive. For the same compound, the MIC against Streptococcus pneumoniae [9] is greater than 128 µg/mL.
For the compound `N#Cc1c(NC(=O)c2cc(S(=O)(=O)N3CCOCC3)c(Cl)cc2Cl)sc2c1CCN(Cc1ccc([N+](=O)[O-])cc1)C2`, the IC50 came out at 1.09 µM in assay [7], 94 µM in assay [8] and 101 µM in assay [10]. In addition, the outcome with Staphylococcus aureus [1], in the assay on Escherichia coli [2] and in the assay on Escherichia coli [3] was inactive. Further, the MIC against Streptococcus pneumoniae [9] worked out at 128 µg/mL (≈ 201 µM).
`N#Cc1cccc(CN2CCc3c(sc(NC(=O)c4cc(S(=O)(=O)N5CCOCC5)c(Cl)cc4Cl)c3C#N)C2)c1`: the IC50 in [7] came to 1.17 µM; in assay [8], 90 µM; in assay [10], 99 µM. Besides, the result in the assay on Staphylococcus aureus [1], in the assay on Escherichia coli [2] and with Escherichia coli [3] was inactive. Moreover, the MIC against Streptococcus pneumoniae [9] is greater than 128 µg/mL.

These data come from ChEMBL document CHEMBL2406982, “Structure-activity relationships of new cyanothiophene inhibitors of the essential peptidoglycan biosynthesis enzyme MurF” (Eur J Med Chem, 2013).
